Source: ChEMBL document CHEMBL1127424, “7-azetidinylquinolones as antibacterial agents. 2. Synthesis and biological activity of 7-(2,3-disubstituted-1-azetidinyl)-4-oxoquinoline- and -1,8-naphthyridine-3-carboxylic acids. Properties and structure-activity relationships of quinolones with an azetidine moiety” (J Med Chem, 1994)
Converted amounts (≈) assume the structure as drawn.

Key:
[1] = HPLC capacity factor (k'); type: ADME
Summary of the method: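 Ion-pair reversed-phase HPLC on ODS-2 (10 μm) at 45 °C. Mobile phase: 10 mM sodium heptanesulfonate plus 50 mM KH2PO4 (pH 3.5)–methanol 45:55, 1 mL/min. Samples at 100 μg/mL in DMF, injected in duplicate, UV 280 nm. k' = (tR − t0)/t0.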

[2] = tested on: Staphylococcus aureus; test: In vitro minimum inhibitory concentration for Staphylococcus aureus ATCC 25178; type: functional
Summary of the method: (§1)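 Serial 2-fold agar dilution in Mueller Hinton medium, run alongside a reference quinolone. Inoculum adjusted to 10⁸ cfu/mL; compound range 0.007–16 μg/mL.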

[3] = tested on: Enterobacter cloacae; test: In vitro minimum inhibitory concentration for Enterobacter cloacae ATCC 23355; type: functional
[4] = tested on: Proteus vulgaris; test: In vitro minimum inhibitory concentration for Proteus vulgaris ATCC 8427; type: functional; summary of the method: as §1
[5] = tested on: Escherichia coli; test: In vitro minimum inhibitory concentration for Escherichia coli ATCC 10799; type: functional; summary of the method: as §1
[6] = tested on: Bacillus cereus; test: In vitro minimum inhibitory concentration for Bacillus cereus ATCC 11778; type: functional; summary of the method: as §1
[7] = tested on: Staphylococcus epidermidis; test: In vitro minimum inhibitory concentration for Staphylococcus epidermidis ATCC 155-1; type: functional; summary of the method: as §1
[8] = tested on: Bacillus subtilis; test: In vitro minimum inhibitory concentration for Bacillus subtilis ATCC 6633; type: functional; summary of the method: as §1
[9] = tested on: Enterococcus faecalis; test: In vitro minimum inhibitory concentration for Streptococcus faecalis ATCC 10541; type: functional; summary of the method: as §1
[10] = tested on: Klebsiella pneumoniae; test: In vitro minimum inhibitory concentration to inhibit Klebsiella pneumoniae ATCC 10031; type: functional; summary of the method: as §1
[11] = tested on: Pseudomonas aeruginosa; test: In vitro minimum inhibitory concentration for Pseudomonas aeruginosa ATCC 10145; type: functional; summary of the method: as §1
[12] = tested on: Morganella morganii; test: In vitro minimum inhibitory concentration for Morganella morganii ATCC 8019; type: functional; summary of the method: as §1

CCNCC1(C)CN(c2cc3c(cc2F)c(=O)c(C(=O)O)cn3C2CC2)C1
Log k' [1]: -0.0356

CCn1cc(C(=O)O)c(=O)c2c(N)c(F)c(N3CC(C)(N)C3)c(F)c21
Log k' [1]: 0.0367

CC[C@H]1[C@@H](O)CN1c1c(F)cc2c(=O)c(C(=O)O)cn(C3CC3)c2c1F
MIC [2]: 1 µg/mL (≈ 2.74 µM)
MIC [3]: 0.5 µg/mL (≈ 1.37 µM)
MIC [4]: 0.5 µg/mL (≈ 1.37 µM)
MIC [5]: 1 µg/mL (≈ 2.74 µM)
MIC [6]: 0.5 µg/mL (≈ 1.37 µM)
MIC [7]: 0.5 µg/mL (≈ 1.37 µM)
MIC [8]: 0.12 µg/mL (≈ 0.329 µM)
MIC [9]: 8 µg/mL (≈ 22 µM)
MIC [10]: 0.5 µg/mL (≈ 1.37 µM)
MIC [11]: 8 µg/mL (≈ 22 µM)
MIC [12]: 1 µg/mL (≈ 2.74 µM)
Log k' [1]: 0.679

C[C@H]1[C@@H](O)CN1c1c(F)cc2c(=O)c(C(=O)O)cn(C3CC3)c2c1F
MIC [2]: 0.25 µg/mL (≈ 0.714 µM)
MIC [3]: 0.25 µg/mL (≈ 0.714 µM)
MIC [4]: 0.25 µg/mL (≈ 0.714 µM)
MIC [5]: 0.5 µg/mL (≈ 1.43 µM)
MIC [6]: 0.25 µg/mL (≈ 0.714 µM)
MIC [7]: 0.25 µg/mL (≈ 0.714 µM)
MIC [8]: 0.015 µg/mL (≈ 0.0428 µM)
MIC [9]: 2 µg/mL (≈ 5.71 µM)
MIC [10]: 0.015 µg/mL (≈ 0.0428 µM)
MIC [11]: 8 µg/mL (≈ 22.8 µM)
MIC [12]: 0.5 µg/mL (≈ 1.43 µM)
Log k' [1]: 0.462

CC1(C)[C@@H](N)CN1c1nc2c(cc1F)c(=O)c(C(=O)O)cn2C1CC1
MIC [2]: 0.12 µg/mL (≈ 0.346 µM)
MIC [3]: 0.12 µg/mL (≈ 0.346 µM)
MIC [4]: 0.5 µg/mL (≈ 1.44 µM)
MIC [5]: 0.25 µg/mL (≈ 0.722 µM)
MIC [6]: 0.06 µg/mL (≈ 0.173 µM)
MIC [7]: 0.12 µg/mL (≈ 0.346 µM)
MIC [8]: 0.06 µg/mL (≈ 0.173 µM)
MIC [9]: 2 µg/mL (≈ 5.77 µM)
MIC [10]: 0.06 µg/mL (≈ 0.173 µM)
MIC [11]: 2 µg/mL (≈ 5.77 µM)
MIC [12]: 0.25 µg/mL (≈ 0.722 µM)
Log k' [1]: -0.0223

CC1(N)CN(c2c(F)cc3c(=O)c(C(=O)O)cn(-c4ccc(F)cc4F)c3c2F)C1
Log k' [1]: 0.238

CC1(N)CN(c2c(F)cc3c(=O)c(C(=O)O)cn(CCF)c3c2Cl)C1
Log k' [1]: -0.0332

CC1(N)CN(c2nc3c(cc2F)c(=O)c(C(=O)O)cn3CCF)C1
Log k' [1]: -0.1706

CC1(N)CN(c2c(F)cc3c(=O)c(C(=O)O)cn(-c4ccc(F)cc4)c3c2Cl)C1
Log k' [1]: 0.2546

O=C(O)c1cn(C2CC2)c2cc(N3CCC3)c(F)cc2c1=O
Log k' [1]: 0.7188

C[C@@H]1[C@@H](O)CN1c1cc2c(cc1F)c(=O)c(C(=O)O)cn2C1CC1
MIC [2]: 0.12 µg/mL (≈ 0.361 µM)
MIC [3]: 0.12 µg/mL (≈ 0.361 µM)
MIC [4]: 0.06 µg/mL (≈ 0.181 µM)
MIC [5]: 0.25 µg/mL (≈ 0.752 µM)
MIC [6]: 0.06 µg/mL (≈ 0.181 µM)
MIC [7]: 0.06 µg/mL (≈ 0.181 µM)
MIC [8]: 0.015 µg/mL (≈ 0.0451 µM)
MIC [9]: 2 µg/mL (≈ 6.02 µM)
MIC [10]: 0.015 µg/mL (≈ 0.0451 µM)
MIC [11]: 2 µg/mL (≈ 6.02 µM)
MIC [12]: 0.25 µg/mL (≈ 0.752 µM)
Log k' [1]: 0.407

CNC1CN(c2c(F)cc3c(=O)c(C(=O)O)cn(-c4ccc(F)cc4F)c3c2Cl)C1
Log k' [1]: 0.25

CC1(N)CN(c2cc3c(cc2F)c(=O)c(C(=O)O)cn3CCF)C1
Log k' [1]: 0.0374

CC1(N)CN(c2nc3c(cc2F)c(=O)c(C(=O)O)cn3-c2ccc(F)cc2)C1
Log k' [1]: -0.0388

CC1(O)CN(c2cc3c(cc2F)c(=O)c(C(=O)O)cn3C2CC2)C1
Log k' [1]: 0.2148

O=C(O)c1cn(C2CC2)c2c(F)c(N3CC(O)C3)c(F)cc2c1=O
Log k' [1]: 0.3264

CCNCC1(C)CN(c2c(F)cc3c(=O)c(C(=O)O)cn(C4CC4)c3c2F)C1
Log k' [1]: -0.0118

CCC1(O)CN(c2c(F)cc3c(=O)c(C(=O)O)cn(C4CC4)c3c2F)C1
Log k' [1]: 0.7591

CNC1CN(c2nc3c(cc2F)c(=O)c(C(=O)O)cn3C2CC2)C1
Log k' [1]: -0.0773

CCNCC1CN(c2c(F)cc3c(=O)c(C(=O)O)cn(C4CC4)c3c2F)C1
Log k' [1]: 0.2742

CC1(N)CN(c2c(F)cc3c(=O)c(C(=O)O)cn(-c4ccc(F)cc4)c3c2F)C1
Log k' [1]: 0.1106

CC1(N)CN(c2c(F)cc3c(=O)c(C(=O)O)cn(-c4ccc(F)cc4F)c3c2Cl)C1
Log k' [1]: 0.3448

CNC1(C)CN(c2nc3c(cc2F)c(=O)c(C(=O)O)cn3C2CC2)C1
Log k' [1]: 0.0408

CCNCC1CN(c2cc3c(cc2F)c(=O)c(C(=O)O)cn3C2CC2)C1
Log k' [1]: -0.106

NCC1CN(c2cc3c(cc2F)c(=O)c(C(=O)O)cn3C2CC2)C1
Log k' [1]: -0.1549

Nc1c(F)c(N2CC(O)C2)c(F)c2c1c(=O)c(C(=O)O)cn2C1CC1
Log k' [1]: 0.3487

C[C@H]1N(c2c(F)cc3c(=O)c(C(=O)O)cn(C4CC4)c3c2F)C[C@]1(C)O
MIC [2]: 0.12 µg/mL (≈ 0.329 µM)
MIC [3]: 0.5 µg/mL (≈ 1.37 µM)
MIC [4]: 0.25 µg/mL (≈ 0.686 µM)
MIC [5]: 1 µg/mL (≈ 2.74 µM)
MIC [6]: 0.12 µg/mL (≈ 0.329 µM)
MIC [7]: 0.12 µg/mL (≈ 0.329 µM)
MIC [8]: 0.015 µg/mL (≈ 0.0412 µM)
MIC [9]: 0.5 µg/mL (≈ 1.37 µM)
MIC [10]: 0.015 µg/mL (≈ 0.0412 µM)
MIC [11]: 2 µg/mL (≈ 5.49 µM)
MIC [12]: 0.5 µg/mL (≈ 1.37 µM)
Log k' [1]: 0.6899

CC1(CN)CN(c2cc3c(cc2F)c(=O)c(C(=O)O)cn3C2CC2)C1
Log k' [1]: -0.0782

C[C@H]1N(c2cc3c(cc2F)c(=O)c(C(=O)O)cn3C2CC2)C[C@]1(C)O
MIC [2]: 0.25 µg/mL (≈ 0.722 µM)
MIC [3]: 0.25 µg/mL (≈ 0.722 µM)
MIC [4]: 0.25 µg/mL (≈ 0.722 µM)
MIC [5]: 0.25 µg/mL (≈ 0.722 µM)
MIC [6]: 0.12 µg/mL (≈ 0.346 µM)
MIC [7]: 0.12 µg/mL (≈ 0.346 µM)
MIC [8]: 0.03 µg/mL (≈ 0.0866 µM)
MIC [9]: 2 µg/mL (≈ 5.77 µM)
MIC [10]: 0.12 µg/mL (≈ 0.346 µM)
MIC [11]: 2 µg/mL (≈ 5.77 µM)
MIC [12]: 0.5 µg/mL (≈ 1.44 µM)
Log k' [1]: 0.599

CC1(C)[C@@H](N)CN1c1c(F)cc2c(=O)c(C(=O)O)cn(C3CC3)c2c1F
MIC [2]: 0.12 µg/mL (≈ 0.33 µM)
MIC [3]: 0.06 µg/mL (≈ 0.165 µM)
MIC [4]: 0.25 µg/mL (≈ 0.688 µM)
MIC [5]: 0.12 µg/mL (≈ 0.33 µM)
MIC [6]: 0.12 µg/mL (≈ 0.33 µM)
MIC [7]: 0.12 µg/mL (≈ 0.33 µM)
MIC [8]: 0.015 µg/mL (≈ 0.0413 µM)
MIC [9]: 0.5 µg/mL (≈ 1.38 µM)
MIC [10]: 0.03 µg/mL (≈ 0.0826 µM)
MIC [11]: 2 µg/mL (≈ 5.5 µM)
MIC [12]: 0.12 µg/mL (≈ 0.33 µM)
Log k' [1]: 0.1903
